Reference: ChEMBL document CHEMBL1156564, “2-Phenoxy-indan-1-one derivatives as acetylcholinesterase inhibitors: a study on the importance of modifications at the side chain on the activity” (Bioorg Med Chem, 2008)
Calls of active or inactive are those of the source. No cut-off for these calls is given here.

Columns and labels:
Acetylcholinesterase = molecular target: T1, Acetylcholinesterase (Rattus norvegicus, UniProt P37136); experiment: Inhibition of AchE in rat cortex by Ellman's method
T1 sequence (P37136 whole entry): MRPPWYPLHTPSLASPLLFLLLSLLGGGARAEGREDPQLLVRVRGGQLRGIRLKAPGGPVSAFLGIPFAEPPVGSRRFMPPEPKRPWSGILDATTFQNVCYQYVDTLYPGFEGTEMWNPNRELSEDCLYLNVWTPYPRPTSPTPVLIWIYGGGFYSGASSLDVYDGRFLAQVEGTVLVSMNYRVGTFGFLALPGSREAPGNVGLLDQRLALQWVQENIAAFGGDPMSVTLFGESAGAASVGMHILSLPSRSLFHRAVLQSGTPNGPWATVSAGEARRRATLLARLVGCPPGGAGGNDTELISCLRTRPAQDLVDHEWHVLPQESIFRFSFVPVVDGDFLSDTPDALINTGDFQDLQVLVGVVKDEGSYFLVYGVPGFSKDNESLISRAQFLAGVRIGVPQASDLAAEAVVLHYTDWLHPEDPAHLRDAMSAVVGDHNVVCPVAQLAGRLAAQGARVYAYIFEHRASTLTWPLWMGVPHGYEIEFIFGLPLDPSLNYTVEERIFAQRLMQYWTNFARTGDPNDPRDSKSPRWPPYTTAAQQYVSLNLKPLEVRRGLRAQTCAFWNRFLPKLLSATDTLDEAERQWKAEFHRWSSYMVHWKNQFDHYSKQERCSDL

Butyrylcholinesterase = Butyrylcholinesterase (Rattus norvegicus, UniProt Q9JKC1); experiment: Inhibition of BuchE in rat serum by Ellman's method; type: cell-free
Chain of Butyrylcholinesterase (Q9JKC1 whole entry): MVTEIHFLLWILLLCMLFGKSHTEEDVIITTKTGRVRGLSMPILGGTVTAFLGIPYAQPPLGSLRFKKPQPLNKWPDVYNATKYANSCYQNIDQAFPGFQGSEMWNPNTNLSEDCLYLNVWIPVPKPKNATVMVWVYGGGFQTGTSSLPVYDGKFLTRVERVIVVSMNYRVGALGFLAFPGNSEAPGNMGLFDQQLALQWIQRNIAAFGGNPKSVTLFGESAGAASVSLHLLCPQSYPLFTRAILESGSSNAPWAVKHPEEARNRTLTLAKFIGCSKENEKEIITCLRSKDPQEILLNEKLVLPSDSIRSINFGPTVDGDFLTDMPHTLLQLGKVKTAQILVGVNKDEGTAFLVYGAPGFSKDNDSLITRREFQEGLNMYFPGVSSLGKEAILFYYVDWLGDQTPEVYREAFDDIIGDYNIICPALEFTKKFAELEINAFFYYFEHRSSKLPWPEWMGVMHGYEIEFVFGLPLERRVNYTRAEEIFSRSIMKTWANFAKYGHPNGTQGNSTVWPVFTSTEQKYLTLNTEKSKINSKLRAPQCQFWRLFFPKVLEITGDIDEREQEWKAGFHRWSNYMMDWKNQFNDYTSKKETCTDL
Procedure, shortened: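 Modified Ellman assay with rat serum as BuChE source. Mixture of butyrylthiocholine iodide, sodium phosphate buffer pH 7.4, serum and tested compound at different concentrations, incubated 37 °C for 15 min.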

Rattus norvegicus = species: Rattus norvegicus; experiment: Selectivity ratio of IC50 for BuchE in rat serum to IC50 for AchE in rat cortex; type: cell-free
Procedure, shortened: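 IC50 ratio from modified Ellman assays. BuChE from rat serum with butyrylthiocholine iodide. AChE from rat cortex homogenate, preincubated with isoOMPA (0.04 mmol/L) to block BuChE, with acetylthiocholine iodide. Each mixture held enzyme source, sodium phosphate buffer pH 7.4 and compound at different concentrations, incubated 37 °C for 15 min.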

PC-12 [1] = experiment: Neuroprotective activity in rat PC12 cells assessed as inhibition of H2O2-induced neurotoxicity at 0.1 uM after 2 hrs by MTT assay; type: functional, cell-based
Procedure, shortened: (§1)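 Undifferentiated PC12 cells were seeded at 5000 cells/well and cultured at 37 °C under 5% CO2. They were left to attach for 1 day before […] was added. 2 h later the cells were exposed to H2O2. Viability was read by MTT (0.25 mg/mL final, 4 h), with formazan dissolved in DMSO and OD read at 570 nm.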

PC-12 [2] = experiment: Neuroprotective activity against rat PC12 cells assessed as inhibition of H2O2-induced neurotoxicity at 0.5 uM after 2 hrs by MTT assay; type: functional, cell-based; procedure, shortened: as §1

Row | SMILES | IC50 (Acetylcholinesterase) [nM] | IC50 (Butyrylcholinesterase) [nM] | Ratio IC50 (Rattus norvegicus) | Activity (PC-12 [1]) | Activity (PC-12 [2])
1 | CCN(CC)CCC(=O)c1ccc(OC2Cc3cc(OC)c(OC)cc3C2=O)cc1 (stereo not given) | 0.78 | 1520 | 1950 | Active | Active
2 | COc1cc2c(cc1OC)C(=O)C(Oc1ccc(C(=O)CCN3CCCC3)cc1)C2 (stereo not given) | 4.16 | 6040 | 1450 |  | 
3 | CCN(C)CCC(=O)c1ccc(OC2Cc3cc(OC)c(OC)cc3C2=O)cc1 (stereo not given) | 1.85 | 4510 | 2440 |  | 
4 | COc1cc2c(cc1OC)C(=O)C(Oc1ccc(CCCN3CCCC3)cc1)C2 (stereo not given) | 209 | 2340 | 11.2 |  | 
5 | COc1cc2c(cc1OC)C(=O)C(Oc1cccc(CCN3CCCCC3)c1)C2 (stereo not given) | 1550 | 7000 | 4.52 |  | 
6 | CCN(CC)CC(=O)c1ccc(OC2Cc3cc(OC)c(OC)cc3C2=O)cc1 (stereo not given) | 280 | 2430 | 8.7 |  | 
7 | CCN(CC)CCc1cccc(OC2Cc3cc(OC)c(OC)cc3C2=O)c1 (stereo not given) | 2090 | 11100 | 5.31 |  | 
8 | COc1cc2c(cc1OC)C(=O)C(CC1CCN(Cc3ccccc3)CC1)C2 (stereo not given) |  |  |  | Active | Active
9 | CCN(CC)CCCCc1ccc(OC2Cc3cc(OC)c(OC)cc3C2=O)cc1 (stereo not given) | 481 | 3260 | 6.77 |  | 
10 | CCN(C)CC(=O)c1ccc(OC2Cc3cc(OC)c(OC)cc3C2=O)cc1 (stereo not given) | 31.6 | 588 | 18.6 |  | 
11 | COc1cc2c(cc1OC)C(=O)C(Oc1ccc(CCCN3CCCCC3)cc1)C2 (stereo not given) | 640 | 2790 | 4.36 |  | 
12 | CCN(C)CCc1ccc(OC2Cc3cc(OC)c(OC)cc3C2=O)cc1 (stereo not given) | 51.6 | 22000 | 427 |  | 
13 | COc1cc2c(cc1OC)C(=O)C(Oc1cccc(CCN3CCCC3)c1)C2 (stereo not given) | 1770 | 15400 | 8.69 |  | 
14 | CCN(C)CCCC(=O)c1ccc(OC2Cc3cc(OC)c(OC)cc3C2=O)cc1 (stereo not given) | 37.6 | 26900 | 715 |  | 
15 | CCN(C)CCc1cccc(OC2Cc3cc(OC)c(OC)cc3C2=O)c1 (stereo not given) | 710 | 8650 | 12.2 |  | 
16 | COc1cc2c(cc1OC)C(=O)C(Oc1ccc(C(=O)CCCN3CCCC3)cc1)C2 (stereo not given) | 62 | 2930 | 47.2 |  | 
17 | COc1cc2c(cc1OC)C(=O)C(Oc1ccc(CCCCN3CCCC3)cc1)C2 (stereo not given) | 415 | 3220 | 7.76 |  | 
18 | COc1cc2c(cc1OC)C(=O)C(Oc1ccc(C(=O)CCCN3CCCCC3)cc1)C2 (stereo not given) | 529 | 8970 | 17 |  | 
19 | COc1cc2c(cc1OC)C(=O)C(Oc1ccc(C(=O)CN3CCCC3)cc1)C2 (stereo not given) | 240 | 1720 | 7.2 |  | 
20 | COc1cc2c(cc1OC)C(=O)C(Oc1ccc(C(=O)CN3CCCCC3)cc1)C2 (stereo not given) | 364 | 1660 | 4.57 |  | 
21 | CCN(CC)CCCc1ccc(OC2Cc3cc(OC)c(OC)cc3C2=O)cc1 (stereo not given) | 277 | 3990 | 14.4 |  | 
22 | CCN(CC)CCCC(=O)c1ccc(OC2Cc3cc(OC)c(OC)cc3C2=O)cc1 (stereo not given) | 40.6 | 37700 | 927 |  | 
23 | COc1cc2c(cc1OC)C(=O)C(Oc1ccc(C(=O)CCN3CCCCC3)cc1)C2 (stereo not given) | 17.3 | 3240 | 187 |  | 
24 | COc1cc2c(cc1OC)C(=O)C(Oc1ccc(CCN3CCCCC3)cc1)C2 (stereo not given) | 50.2 | 5110 | 102 |  | 
25 | CCN(CC)CCC(=O)c1cccc(OC2Cc3cc(OC)c(OC)cc3C2=O)c1 (stereo not given) | 2370 | 1520 | 0.64 |  | 
26 | COc1cc2c(cc1OC)C(=O)C(Oc1cccc(C(=O)CCN3CCCC3)c1)C2 (stereo not given) | 832 | 11100 | 13.3 |  | 
27 | COc1cc2c(cc1OC)C(=O)C(Oc1ccc(CCN3CCCC3)cc1)C2 (stereo not given) | 37.3 | 30400 | 816 |  | 
28 | CCN(CC)CCc1ccc(OC2Cc3cc(OC)c(OC)cc3C2=O)cc1 (stereo not given) | 42.1 | 16600 | 394 |  | 
